An excerpt weighted towards active compounds, which were near 1.5% of everything screened.
HNF4A DNA FP: change in binding of human HNF4 alpha to DNA. P41235. HNF4a-FITC DNA binding, fluorescence polarization, 1 h. activity change, % at 10 µM. hit rate 0.3% among 360,000. AID 1224865; in the data active = activity change above about 30%, passing the limit was not always enough
ZTA counter: blocks Epstein-Barr virus ZTA, an EBNA-1 counter-screen. P03206. ZTA-DNA binding, fluorescence polarization. inhibition, % at 11 µM. hit rate 0.15% among 320,000; in the data active = inhibition above about 33%
Target sequence (P03206 whole entry, looked up): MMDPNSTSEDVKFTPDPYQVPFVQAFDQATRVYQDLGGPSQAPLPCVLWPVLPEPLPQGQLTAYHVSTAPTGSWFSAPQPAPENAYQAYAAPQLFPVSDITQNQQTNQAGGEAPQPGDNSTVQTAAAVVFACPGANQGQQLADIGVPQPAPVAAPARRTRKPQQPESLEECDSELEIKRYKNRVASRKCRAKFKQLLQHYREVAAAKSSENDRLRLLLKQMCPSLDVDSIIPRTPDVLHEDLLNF
CSN inh: inhibitors of human CSN-mediated cullin deneddylation; Purified CSN, SCF-Nedd8-OG deneddylation, fluorescence polarization; inhibition, % at 12.5 µM; hit rate 0.38% among 360,000;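 active = pattern-corrected inhibition above about 35%, with an unprinted fluorescence ratio check between 0.5 and 1.5, limit read from the data, passing the limit was not always enough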;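 note: 0% = enzyme with substrate and 100% = substrate without enzyme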
Target sequence (Q92905 whole entry, looked up, one chain of several): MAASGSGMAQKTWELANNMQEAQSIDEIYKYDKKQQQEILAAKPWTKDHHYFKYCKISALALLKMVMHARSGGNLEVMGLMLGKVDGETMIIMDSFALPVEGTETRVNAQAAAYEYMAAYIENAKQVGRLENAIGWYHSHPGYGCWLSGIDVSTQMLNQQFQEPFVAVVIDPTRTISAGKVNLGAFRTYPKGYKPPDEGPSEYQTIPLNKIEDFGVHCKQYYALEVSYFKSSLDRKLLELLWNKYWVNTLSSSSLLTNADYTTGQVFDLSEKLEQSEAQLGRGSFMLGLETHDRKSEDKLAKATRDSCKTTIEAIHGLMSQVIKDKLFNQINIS
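assay system = purified human Csn5 enzyme expressed in HEK293T cells | amount = 0.24 nM enzyme | buffer or medium = Tris/NaCl/DTT buffer, pH 7.5 | reagent = 10 nM SCFSkp2-Nedd8OG | compound = one concentration, 12.5 µM, 0.25% DMSO | times = 90 min reaction at room temperature | signal = FP | read-out basis = % inhibition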
A1 inh: inhibitors of the anti-apoptotic protein A1, read as caspase activation; MEF A1-2A-BIM cells, Caspase-Glo 3/7 luminescence, 3 h; percent of clofoctol response, vehicle zero; caspase activation, % (test concentration not listed); hit rate 0.066% among 330,000; AID 2462;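 active = over half of replicate activation scores above 10%, or exactly half above 10 with the replicate mean above 10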
LANA-H2A inh: blocks KSHV LANA binding to histone H2A/H2B. Q9QR71. AID 2629. cell-free LANA-H2A/H2B peptide, fluorescence polarization. hit rate 0.6% among 320,000. inhibition, % (no concentration beside the values); in the data active = inhibition mostly above about 10%, no sharp cut-off; inactive = mostly below about 6.7%
EBNA-1 inhibitor: blocks EBNA-1 binding to DNA. EBNA-1 DNA binding, fluorescence polarization. inhibition, % at 14.8 µM. hit rate 0.34% among 300,000; in the data active = inhibition above about 28%
Active calls of the source: *; ! = a repeat was not active.

How did S=c1[nH]nc(-c2cc(-c3ccco3)[nH]n2)n1-c1ccccc1Cl do in these assays?
HNF4A DNA FP: -9; ZTA counter: -10; CSN inh: 36*; A1 inh: -2; LANA-H2A inh: 10; EBNA-1 inhibitor: -7

How did CCc1cccc(CC)c1NC(=O)CN1CCc2cc(OC)c(OC)cc2C1 do in these assays?
HNF4A DNA FP: 1; ZTA counter: 2; CSN inh: -2; A1 inh: -1; LANA-H2A inh: 2; EBNA-1 inhibitor: 5

How did CC(C)[C@H](NC(N)=O)C(=O)Nc1ccc(OCc2ccccc2)cc1 do in these assays?
HNF4A DNA FP: -9; ZTA counter: 1; CSN inh: 3; A1 inh: 0; LANA-H2A inh: 1; EBNA-1 inhibitor: 3

What do the screens show for `Cc1ccc(-n2nc3c(c2NC(=O)c2ccc(F)c(F)c2)CS(=O)(=O)C3)cc1`?
HNF4A DNA FP: 5; ZTA counter: 6; CSN inh: -1; A1 inh: 0; LANA-H2A inh: 109*; EBNA-1 inhibitor: 4

How did COC(=O)/C(C#N)=C/c1ccc(-c2ccc(S(N)(=O)=O)cc2)o1 do in these assays?
HNF4A DNA FP: 5; ZTA counter: 4; CSN inh: 5; A1 inh: 0; LANA-H2A inh: 7; EBNA-1 inhibitor: 8

Results for NC(=O)C1CCN(C(c2ccccc2Cl)c2nnnn2Cc2ccc3c(c2)OCO3)CC1 (stereo not drawn) ?
HNF4A DNA FP: 0; ZTA counter: 2; CSN inh: -1; A1 inh: -1; LANA-H2A inh: 26*; EBNA-1 inhibitor: 7

Results for O=c1ccc(-c2ccc(S(=O)(=O)NCc3cccc(Br)c3)s2)n[nH]1 ?
HNF4A DNA FP: 36*; ZTA counter: -4; CSN inh: -4; A1 inh: 1; LANA-H2A inh: -1; EBNA-1 inhibitor: -4

How did C#CCOCCOCCOCCNc1nc(N2CCN(C(=O)CCCCCCCCCCNC(=O)[C@H](CO)n3cc(CCCSC)nn3)CC2)nc(N2CCN(C(=O)CCCCCCCCCCNC(=O)[C@H](CCCCN)n3cc(C[C@@H](C)CC)nn3)CC2)n1 do in these assays?
ZTA counter: 11; A1 inh: -1; LANA-H2A inh: 4; EBNA-1 inhibitor: 0

What do the screens show for `CC[C@@]1(C(=O)OC)N[C@H](CN(C)C(=O)Nc2ccc(F)cc2)[C@@H]2C(=O)N(Cc3ccccc3)C(=O)[C@@H]21`?
HNF4A DNA FP: -1; CSN inh: -1

What do the screens show for `O=C(Nc1cccc(Cl)c1)C1CCCN(S(=O)(=O)c2ccc(F)cc2)C1` (stereo not drawn)?
HNF4A DNA FP: -2; ZTA counter: -1; CSN inh: -1; EBNA-1 inhibitor: 1

Results for O=C(Nc1ccc(F)cc1)Nc1cccnc1 ?
HNF4A DNA FP: -2; CSN inh: -3; A1 inh: -4; LANA-H2A inh: 6

Results for CCCN1CCc2c(sc(NC(=O)c3ccc(S(=O)(=O)N4CCN(C(=O)OCC)CC4)cc3)c2C(N)=O)C1 ?
HNF4A DNA FP: 92*; ZTA counter: 9; CSN inh: 52*; A1 inh: 1; LANA-H2A inh: 2; EBNA-1 inhibitor: 2

What do the screens show for `COc1cccc(NC(=O)C(=O)NCCC2CCCCN2S(=O)(=O)c2cccs2)c1` (stereo not drawn)?
HNF4A DNA FP: -4; ZTA counter: 0; CSN inh: -2; A1 inh: 0; EBNA-1 inhibitor: -17

How did Cc1ccc(C)c(SCC(=O)OCC(=O)NCCNC(=O)COC(=O)CSc2cc(C)ccc2C)c1 do in these assays?
HNF4A DNA FP: 3; ZTA counter: -9; CSN inh: 1; A1 inh: 1; LANA-H2A inh: -1; EBNA-1 inhibitor: -2

How did CC(=O)NC1=C(Nc2ccc(N(C)C)cc2)C(=O)c2ccccc2C1=O do in these assays?
HNF4A DNA FP: 1; ZTA counter: 37*; CSN inh: 2; A1 inh: -1; LANA-H2A inh: 7; EBNA-1 inhibitor: 41*

How did COc1ccc(CCN2C(=NC(C)=O)SC3CS(=O)(=O)CC32)cc1OC (stereo not drawn) do in these assays?
HNF4A DNA FP: -1; ZTA counter: 1; CSN inh: 0; A1 inh: 1; LANA-H2A inh: -8; EBNA-1 inhibitor: 1

What do the screens show for `COc1ccc(Br)cc1CN1CCN(Cc2c[nH]c3ccccc23)CC1`?
HNF4A DNA FP: 59*; ZTA counter: 3; CSN inh: 6; A1 inh: 1; LANA-H2A inh: -2; EBNA-1 inhibitor: -4

Results for O=c1ccc(-c2ccc(S(=O)(=O)Nc3ccc(F)cc3)s2)n[nH]1 ?
HNF4A DNA FP: 0; ZTA counter: -15; CSN inh: 0; A1 inh: 0; LANA-H2A inh: -2; EBNA-1 inhibitor: -19

How did CCn1c(NC(=O)c2ccc(C)cc2)c2ccccc2nc1=O do in these assays?
HNF4A DNA FP: 1; ZTA counter: 8; CSN inh: -3; A1 inh: 0; LANA-H2A inh: 0; EBNA-1 inhibitor: 1

What do the screens show for `C=CC[C@@H](CC(=O)NCCO)C(=O)N[C@H](COC(=O)[C@@H](CC=C)Cc1ccc(F)cc1)Cc1c[nH]c2ccccc12`?
HNF4A DNA FP: -2; CSN inh: -3; A1 inh: -1; LANA-H2A inh: active

How did CNC(=O)c1c(NC(=O)c2ccc(S(=O)(=O)N3CCCc4ccccc43)cc2)sc2c1CCN(C)C2 do in these assays?
HNF4A DNA FP: 32*; ZTA counter: 12; CSN inh: 5; A1 inh: 0; LANA-H2A inh: 1; EBNA-1 inhibitor: 0

What do the screens show for `Cc1cc[n+](-c2[nH]c(=O)sc2/C=N/NC([S-])=Nc2ccccc2)cc1C`?
HNF4A DNA FP: -35; ZTA counter: -8; CSN inh: -33; A1 inh: 1; EBNA-1 inhibitor: 2

How did CC(=O)Nc1cc(OC(C)=O)c2nonc2c1OC(C)=O do in these assays?
HNF4A DNA FP: 0; ZTA counter: 70*; CSN inh: 2; A1 inh: -1; LANA-H2A inh: -7; EBNA-1 inhibitor: 7

Results for O=C(N/N=C/c1c(O)n(Cc2ccccc2)c(=O)c2ccccc12)c1cccnc1 ?
HNF4A DNA FP: 42*; ZTA counter: -4; CSN inh: 20; A1 inh: 0; LANA-H2A inh: -1; EBNA-1 inhibitor: -2

Results for NC(=O)C1CCN(C(=S)c2ccc(-c3ccc(Br)cc3)o2)CC1 ?
HNF4A DNA FP: -4; ZTA counter: 3; CSN inh: -14; A1 inh: 0; LANA-H2A inh: 14*; EBNA-1 inhibitor: -11

Results for Cc1ccc(/C=C/C(=O)c2ccc([N+](=O)[O-])o2)cc1 ?
ZTA counter: -7; A1 inh: 7.9*; LANA-H2A inh: -4; EBNA-1 inhibitor: 16

How did COc1ccc(-n2c(SCC(=O)Nc3nccs3)nc3sc4c(c3c2=O)CCN(C)C4)cc1 do in these assays?
HNF4A DNA FP: 6; ZTA counter: -6; CSN inh: 0; A1 inh: -1; LANA-H2A inh: 0; EBNA-1 inhibitor: -6

What do the screens show for `O=C(NCCc1ccc(Cl)cc1)c1cc(-c2ccccn2)nc2ccccc12`?
HNF4A DNA FP: -4; ZTA counter: 7; CSN inh: -5; A1 inh: 1; LANA-H2A inh: 4; EBNA-1 inhibitor: 5

How did Cc1cn2c(N)c(C=C3C=C(Cl)C(=O)C(Cl)=C3)c(=O)nc2s1 do in these assays?
HNF4A DNA FP: 108*; CSN inh: 62

What do the screens show for `CC(=O)Nc1cccc(N)c1`?
HNF4A DNA FP: 3; ZTA counter: 6; CSN inh: -1; A1 inh: 0; LANA-H2A inh: 28*

How did O=C(COc1ccc2c(-c3ccccc3)cc(=O)oc2c1)Nc1ccc(CN2CCOCC2)cc1 do in these assays?
HNF4A DNA FP: 2; ZTA counter: -6; CSN inh: -3; A1 inh: 0; LANA-H2A inh: 0; EBNA-1 inhibitor: -9
